The values below come from ChEMBL document CHEMBL4680177, “Novel distamycin analogues that block the cell cycle of African trypanosomes with high selectivity and potency” (Eur J Med Chem, 2020).

The test system of data set [1] is Trypanosoma brucei brucei. Nature of the data set: Antitrypanosomal activity against Trypanosoma brucei brucei AnTaT 1.1 infected in Balb/cJ mouse assessed as reduction in parasitemia at 2.09 to 8.36 mg/kg, ip administered for 7 days and measured up to 17 days. The data set is classed as functional, organism-based. Conditions: dose 2.09-8.36 mg/kg, time 7.0 day. The essentials:
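Female BalB/cJ mice, 6-8 weeks, ~20 g, infected ip with 10^4 bloodstream T. b. brucei AnTaT 1.1. From day 4 post-infection, groups of 6 dosed ip in 300 µL PBS: daily for 7 days at 2.09 or 8.36 mg/Kg, or one 40 mg/Kg dose; vehicle DMSO 3.3 mg/Kg/day for 7 days. Parasitemia from submandibular blood counted by light microscopy in a Neubauer chamber. Detection limit ≥2.5×10^4 parasites/mL. Kruskal-Wallis test versus vehicle.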

The test system of data set [2] is Trypanosoma brucei brucei. Briefly: Induction of cell cycle arrest in bloodstream form Trypanosoma brucei brucei 427 assessed as accumulation at G2/M phase at 14 nM after 24 hrs by propidium iodide staining based flow cytometric analysis (reference value: 20%). In kind it is functional. (In general: Flow cytometry measures light scatter and fluorescence of single cells or particles in a stream.)

Data set [3] relates to Trypanosoma brucei brucei. Nature of the data set: Induction of oxidative stress in bloodstream form Trypanosoma brucei brucei 427 up to 5 times EC50 concentration after 4 hrs by propidium iodide staining based flow cytometric analysis. The data set is classed as functional.
Data set [4] relates to Trypanosoma brucei brucei. Briefly: Antitrypanosomal activity against bloodstream form Trypanosoma brucei brucei 427 […] assessed as cell viability at 10 nM preincubated in fresh serum for 45 mins followed by culture addition and measured after 24 hrs by propidium iodide staining based flow cytometric analysis (reference value: 100 +/- 3.5%). The data set is classed as functional. Conditions: time 48.0 hrs, in the assay text read “for 24 hrs” for “for 45 mins”. The procedure, abridged:
(§1)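 Compound at 100 µM, with ≤1% v/v DMSO, held 24 h at 37 °C in fresh serum or in serum heat-inactivated at 54 °C for 45 min. It was then added to 449-hGrx-roGFP2 T. brucei cultures at 10 or 1000 nM final. Viability after 24 h was read by PI flow cytometry as in the standard assay. Untreated serum-exposed controls were included; mean ± SD.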

For data set [5], the system named is Trypanosoma brucei brucei. Nature of the data set: Induction of cell cycle arrest in bloodstream form Trypanosoma brucei brucei 427 assessed as accumulation at G0/G1 phase at 14 nM after 24 hrs by propidium iodide staining based flow cytometric analysis (reference value: 49%). In kind it is functional.
Data set [6] relates to Trypanosoma brucei brucei. Nature of the data set: Antitrypanosomal activity against bloodstream form Trypanosoma brucei brucei 427 […] assessed as cell viability after 24 hrs by propidium iodide staining based flow cytometric analysis. In kind it is functional, organism-based. The conditions noted are these: Trypanosoma brucei, 427, 24 h. The essentials: (§2)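 Bloodstream T. b. brucei 427 expressing hGrx1-roGFP2 (line 449_Grx-roGFP2), grown in HMI-9 with 10% FBS, 37 °C, 5% CO2. Biosensor induced with oxytetracycline (1 µg/mL final). Exponential-phase cells seeded at 5×10^5/mL and exposed 24 h to a single 5 µM screen, or to 0.0001–120 µM for EC50. DMSO ≤1% v/v. Viability read by PI exclusion on flow cytometry, expressed relative to DMSO control. EC50 from nonlinear fit; ≥3 replicates, S.D.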

In data set [7] the test system is Trypanosoma brucei brucei. Nature of the data set: Antitrypanosomal activity against bloodstream form Trypanosoma brucei brucei 427 assessed as cell viability at 10 nM after 24 hrs by propidium iodide staining based flow cytometric analysis (reference value: 100 +/- 10%). The data set is classed as functional.
Data set [8] concerns Trypanosoma brucei brucei. Briefly: Antitrypanosomal activity against bloodstream form Trypanosoma brucei brucei 427 […] assessed as cell viability at 5 uM after 24 hrs by propidium iodide staining based flow cytometric analysis relative to control. The data set is classed as functional. The essentials: as §2
Data set [9] deals with Trypanosoma brucei brucei. Nature of the data set: Antitrypanosomal activity against bloodstream form Trypanosoma brucei brucei 427 […] assessed as cell viability at 1000 nM preincubated in heat-inactivated serum for 45 mins followed by culture addition and measured after 24 hrs by propidium iodide staining based flow cytometric analysis (reference value: 98.5 +/- 1.4%). The data set is classed as functional. The conditions noted are these: time 48.0 hrs, in the assay text read “for 24 hrs” for “for 45 mins”. The essentials:
as §1

The subject of data set [10] is Trypanosoma brucei brucei. Briefly: Induction of cell cycle arrest in bloodstream form Trypanosoma brucei brucei 427 assessed as accumulation at single kinetoplast and septum like or partitioned nucleus cells at 7 nM after 24 hrs by DAPI. staining based epifluorescence microscopic analysis relative to control. The data set is classed as functional. The procedure, abridged:
(§3)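 Parasites at 5×10^5/mL treated 24 h with DMSO 1%, DAC 41 nM, or compound at 12 or 7 nM. Cells fixed in 4% paraformaldehyde for 18 min at room temperature and smeared on slides. Mounted in DAPI medium and scored by epifluorescence microscopy (60X/100X) for kinetoplast/nucleus configuration. At least 50 cells per sample.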

Data set [11] deals with DNA. Briefly: Competitive binding affinity to Escherichia coli XL-1 pUC18 plasmid DNA at 20 uM after 120 mins by DAPI staining based spectrofluorimetric method relative to control. The data set is classed as nucleic-acid assay. The procedure, abridged:
(§4)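 pUC18 or pUC18 carrying a T. brucei minicircle, 5 nM in PBS pH 7.4, incubated 30 or 120 min with 20 µM compound or DMSO 1% v/v. DAPI then added to 500 nM final and emission recorded by spectrofluorimetry (ex 358 nm, em 368–600 nm). Fluorescence normalized to the DNA+DMSO+DAPI control set at 100%. Mean ± S.D., n=3.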

Data set [12] concerns Trypanosoma brucei brucei. Briefly: Induction of membrane permeability in bloodstream form Trypanosoma brucei brucei 427 assessed as change in integrity at EC50 concentration after 4 hrs by propidium iodide staining based flow cytometric analysis.
Data set [13] concerns Trypanosoma brucei brucei. Nature of the data set: Induction of cell cycle arrest in bloodstream form Trypanosoma brucei brucei 427 assessed as accumulation at 1K+1N cells at 7 nM after 24 hrs by DAPI. staining based epifluorescence microscopic analysis (reference value: 80%). In kind it is functional. The essentials: as §3
The test system of data set [14] is Trypanosoma brucei brucei. Nature of the data set: Induction of cell cycle arrest in bloodstream form Trypanosoma brucei brucei 427 assessed as accumulation at G0/G1 phase at 7 nM after 24 hrs by propidium iodide staining based flow cytometric analysis (reference value: 49%). The data set is classed as functional.
For data set [15], the system named is Trypanosoma brucei brucei. Nature of the data set: Antitrypanosomal activity against bloodstream form Trypanosoma brucei brucei 427 […] assessed as cell viability at 10 nM preincubated in heat-inactivated serum for 45 mins followed by culture addition and measured after 24 hrs by propidium iodide staining based flow cytometric analysis (reference value: 98.5 +/- 1.4%). In kind it is functional. Conditions: time 48.0 hrs, in the assay text read “for 24 hrs” for “for 45 mins”. The essentials: as §1

The subject of data set [16] is Trypanosoma brucei brucei. Nature of the data set: Induction of cell cycle arrest in bloodstream form Trypanosoma brucei brucei 427 assessed as accumulation at G2/M phase at 7 nM after 24 hrs by propidium iodide staining based flow cytometric analysis (reference value: 20%). The data set is classed as functional.
The subject of data set [17] is Trypanosoma brucei brucei. Briefly: Antitrypanosomal activity against bloodstream form Trypanosoma brucei brucei 427 assessed as cell viability at 1000 nM after 24 hrs by propidium iodide staining based flow cytometric analysis (reference value: 100 +/- 10%). The data set is classed as functional.
For data set [18], the system named is DNA. Nature of the data set: Competitive binding affinity to Escherichia coli XL-1 pUC18 K-DNA at 20 uM after 120 mins by DAPI staining based spectrofluorimetric method relative to control. The data set is classed as nucleic-acid assay. The procedure, abridged: as §4
Data set [19] relates to Trypanosoma brucei brucei. Briefly: Induction of cell cycle arrest in bloodstream form Trypanosoma brucei brucei 427 assessed as accumulation at S phase at 7 nM after 24 hrs by propidium iodide staining based flow cytometric analysis (reference value: 31%). The data set is classed as functional.
The test system of data set [20] is Trypanosoma brucei brucei. Briefly: Antitrypanosomal activity against bloodstream form Trypanosoma brucei brucei 427 […] assessed as cell viability at 1000 nM preincubated in fresh serum for 45 mins followed by culture addition and measured after 24 hrs by propidium iodide staining based flow cytometric analysis (reference value: 100 +/- 3.5%). In kind it is functional. Conditions: time 48.0 hrs, in the assay text read “for 24 hrs” for “for 45 mins”. The essentials:
as §1

The next data set relates to J774. Briefly: Cytotoxicity against mouse J774 cells assessed as reduction in cell viability after 24 hrs by WST-1 assay. Conditions: J774, 24 h. The data set is classed as cell-based. The essentials:
(§5)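 J774 murine macrophages in DMEM with 10% FBS, 37 °C, 5% CO2. Exposed 24 h to a 6-point compound series, in triplicate, up to 120 µM with DMSO 1% v/v. Viability read with WST-1 reagent relative to DMSO control and EC50 taken from nonlinear fit. The selectivity index is the macrophage EC50 divided by the trypanosome EC50.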
A general note: Tetrazolium assays rely on reduction of a dye to a coloured formazan, in cell work by metabolically active cells.

Data set [21] in a line: Selectivity index, ratio of EC50 for cytotoxicity against mouse J774 cells to EC50 for antitrypanosomal activity against bloodstream form Trypanosoma brucei brucei 427. The data set is classed as toxicity, cell-based. The conditions noted are these: read-out: Ratio EC50. The essentials:
as §5

Active and inactive are the calls of the source. The rule behind the calls is not given here.

In the case of `CCOC(=O)c1csc(NC(=O)c2cc(NC(=O)c3csc(NC(=O)OC(C)(C)C)n3)cn2C)n1`, the outcome (in [1]; in [3]; with DNA [11]; in data set [12]) was inactive. The Activity in data set [2] is given as 94%; in data set [4] it was 84.2%; in data set [5] it was 6%; in data set [7], 54.1%; in data set [8] it was 0.06%; in [9], 17.5%. The Activity in data set [10] is listed as 26%; in data set [13], 46%; in [14] it was 44%; in data set [15], 104.6%; in data set [16] it was 22%; in data set [17], 10.7%. Moreover, the figures for the Activity (in the data set on DNA [18]; in data set [19]; in data set [20]) were 48%, 34% and 17.2%, respectively. Moreover, the EC50 is 7.1 nM in [6] and at least 40000 nM with J774. Further, in data set [21], the selectivity ratio was 5560.

A word on the EC50: it is the concentration giving half of the maximal effect.
